# How the values were obtained:
# Rattus norvegicus [1] = test: Tested for mGluR agonist activity by measuring the PCP induced hyperactivity in rats at 3 mg/kg; format: functional
# Summary of the method: (§1)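 Rats housed singly and acclimatized 60 min in activity-monitoring apparatus inside a sound-proof box. Oral dosing 180 min before PCP 5 mg/kg i.p.; locomotor counts recorded every 10 min for 120 min, n=6 per group. Total counts expressed as percent inhibition relative to vehicle (100%); ED50 derived; ANOVA plus Dunnett's test.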
# Rattus norvegicus [2] = test: (§2) Tested for mGluR agonist activity by measuring the PCP induced hyperactivity in rats at 30 mg/kg; format: functional; summary of the method: as §1
# [3] = target: T1, Metabotropic glutamate receptor 3 (Rattus norvegicus, UniProt P31422); test: Tested for binding affinity against Metabotropic glutamate receptor 3 in CHO cells using [3H]-7 as radioligand; format: cell-based
# T1 sequence (P31422 whole entry): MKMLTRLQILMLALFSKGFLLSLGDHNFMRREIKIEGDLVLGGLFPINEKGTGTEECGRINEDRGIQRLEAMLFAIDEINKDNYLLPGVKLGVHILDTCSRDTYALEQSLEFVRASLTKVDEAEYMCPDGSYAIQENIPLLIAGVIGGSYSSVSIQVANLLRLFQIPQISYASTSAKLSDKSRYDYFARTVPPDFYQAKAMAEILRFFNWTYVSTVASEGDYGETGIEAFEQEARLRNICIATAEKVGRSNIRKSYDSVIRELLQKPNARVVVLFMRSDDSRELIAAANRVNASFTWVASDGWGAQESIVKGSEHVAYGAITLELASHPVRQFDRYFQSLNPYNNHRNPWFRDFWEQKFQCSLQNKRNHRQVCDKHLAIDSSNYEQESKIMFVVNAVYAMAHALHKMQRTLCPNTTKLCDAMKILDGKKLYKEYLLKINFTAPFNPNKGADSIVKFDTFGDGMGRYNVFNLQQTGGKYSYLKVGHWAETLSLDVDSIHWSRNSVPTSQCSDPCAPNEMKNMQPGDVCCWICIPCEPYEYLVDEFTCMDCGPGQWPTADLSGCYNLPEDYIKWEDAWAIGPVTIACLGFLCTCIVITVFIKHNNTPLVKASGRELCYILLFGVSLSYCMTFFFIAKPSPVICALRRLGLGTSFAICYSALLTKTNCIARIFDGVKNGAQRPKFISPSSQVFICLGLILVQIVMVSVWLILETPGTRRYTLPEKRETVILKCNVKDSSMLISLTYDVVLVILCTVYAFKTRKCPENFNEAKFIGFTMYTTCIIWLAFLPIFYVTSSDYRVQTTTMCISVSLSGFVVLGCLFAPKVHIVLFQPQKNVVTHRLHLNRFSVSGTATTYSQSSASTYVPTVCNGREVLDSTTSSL
# Rattus norvegicus [4] = test: Tested for mGluR agonist activity by measuring the PCP induced head-weavings in rats at 100 ug/kg; format: functional
# Summary of the method: (§3)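 Rats acclimatized individually at least 60 min. Compound given orally 60 min before PCP 7.5 mg/kg i.p. Head-weavings (slow side-to-side head movements) counted every 10 min for 30 min after PCP, n=6 per group. Percent inhibition versus vehicle total (100%); ED50 derived; ANOVA with Dunnett's test.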
# Rattus norvegicus [5] = test: Tested for % inhibition of PCP induced head-weavings in rats at 100 ug/kg; format: functional; summary of the method: as §3
# Rattus norvegicus [6] = test: Tested for % inhibition of PCP induced hyperactivity in rats at 3 mg/kg; format: functional; summary of the method: as §1
# Rattus norvegicus [7] = test: Tested for mGluR agonist activity by measuring the PCP induced head-weavings in rats at 1000 ug/kg; format: functional; summary of the method: as §3
# Rattus norvegicus [8] = test: Tested for % inhibition of PCP induced head-weavings in rats at 300 ug/kg; format: functional; summary of the method: as §3
# Rattus norvegicus [9] = test: (§4) Tested for % inhibition of PCP induced hyperactivity in rats at 10 mg/kg; format: functional; summary of the method: as §1
# [10] = target: T1, Metabotropic glutamate receptor 3; test: Agonist potency against cloned Metabotropic glutamate receptor 3; format: functional
# [11] = target: T1, Metabotropic glutamate receptor 3; test: Antagonist activity against Metabotropic glutamate receptor 3 expressed in CHO cells was evaluated in presence of 30 uM glutamic acid; format: functional, cell-based
# Summary of the method: (§5)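 mGluR2- or mGluR3-expressing CHO cells grown 2 days, then held 4-5 h in medium without glutamine. Cells were preincubated 20 min at 37 °C in PBS with 1 mM IBMX, then exposed for 15 min at 37 °C to 10 µM forskolin plus test agent with 30 µM glutamic acid present. Reaction stopped with ice-cold ethanol; cAMP measured by enzyme immunoassay.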
# Rattus norvegicus [12] = test: (§6) Tested for mGluR agonist activity by measuring the PCP induced hyperactivity in rats at 10 mg/kg; format: functional; summary of the method: as §1
# Rattus norvegicus [13] = test: Tested for % inhibition of PCP induced head-weavings in rats at 1000 ug/kg; format: functional; summary of the method: as §3
# Rattus norvegicus [14] = test: (§7) Tested for % inhibition of PCP induced hyperactivity in rats at 30 mg/kg; format: functional; summary of the method: as §1
# Rattus norvegicus [15] = test: Tested for mGluR agonist activity by measuring the PCP induced head-weavings in rats at 300 ug/kg; format: functional; summary of the method: as §3
# Rattus norvegicus [16] = test: (§8) Effective dose to evaluate PCP induced hyper activity in rats after oral administration; format: functional; summary of the method: as §1
# Rattus norvegicus [17] = test: as §8; format: functional; remark: listed apart in the source
# Rattus norvegicus [18] = test: Tested for % inhibition of PCP induced head-weavings in rats at 10000 ug/kg
# Rattus norvegicus [19] = test: Tested for mGluR agonist activity by measuring the head-weaving behavior in rats at 1000 ug/kg
# Rattus norvegicus [20] = test: Tested for mGluR agonist activity by measuring the PCP induced hyperactivity in rats at 100 mg/kg; format: functional
# Rattus norvegicus [21] = test: as §6; format: functional; remark: listed apart in the source
# Rattus norvegicus [22] = test: as §2; format: functional; remark: listed apart in the source
# Rattus norvegicus [23] = test: Effective dose to evaluate PCP induced head-weaving behavior in rats after oral administration; format: functional
# Rattus norvegicus [24] = test: Tested for % inhibition of PCP induced hyperactivity in rats at 100 mg/kg
# Rattus norvegicus [25] = test: as §7; format: functional; remark: listed apart in the source
# Rattus norvegicus [26] = test: as §4; format: functional; remark: listed apart in the source
# Rattus norvegicus [27] = test: Tested for mGluR agonist activity by measuring the PCP induced hyperactivity in rats at […]; format: functional
# [28] = target: T2, Metabotropic glutamate receptor 2 (Rattus norvegicus, UniProt P31421); test: Antagonist activity against Metabotropic glutamate receptor 2 expressed in CHO cells was evaluated in presence of 30 uM glutamic acid; format: functional, cell-based; settings: read-out: EC50 (the source's name)
# T2 sequence (P31421 whole entry): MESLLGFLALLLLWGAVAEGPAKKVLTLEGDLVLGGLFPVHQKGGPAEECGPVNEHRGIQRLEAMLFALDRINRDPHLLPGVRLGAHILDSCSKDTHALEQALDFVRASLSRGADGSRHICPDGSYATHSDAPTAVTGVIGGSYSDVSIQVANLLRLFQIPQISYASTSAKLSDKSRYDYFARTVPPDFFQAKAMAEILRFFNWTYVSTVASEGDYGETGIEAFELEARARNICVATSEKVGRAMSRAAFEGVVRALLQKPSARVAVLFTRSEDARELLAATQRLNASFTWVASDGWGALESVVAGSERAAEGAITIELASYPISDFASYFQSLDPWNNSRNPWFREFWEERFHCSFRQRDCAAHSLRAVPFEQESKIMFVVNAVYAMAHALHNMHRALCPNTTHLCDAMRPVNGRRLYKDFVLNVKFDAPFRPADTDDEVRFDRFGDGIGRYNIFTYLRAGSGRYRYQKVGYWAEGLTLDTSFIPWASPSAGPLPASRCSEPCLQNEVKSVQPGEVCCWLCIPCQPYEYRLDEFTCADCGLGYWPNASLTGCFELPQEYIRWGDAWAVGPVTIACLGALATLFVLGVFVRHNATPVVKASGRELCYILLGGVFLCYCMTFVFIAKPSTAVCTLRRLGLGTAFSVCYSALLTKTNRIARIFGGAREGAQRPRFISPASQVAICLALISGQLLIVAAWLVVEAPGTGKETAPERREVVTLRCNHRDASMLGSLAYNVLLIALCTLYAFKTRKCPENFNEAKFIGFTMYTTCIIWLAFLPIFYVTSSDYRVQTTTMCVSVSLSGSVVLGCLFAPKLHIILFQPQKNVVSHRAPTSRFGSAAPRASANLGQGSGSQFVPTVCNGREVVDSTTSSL
# [29] = target: T2, Metabotropic glutamate receptor 2; test: Agonist activity against Metabotropic glutamate receptor 2 expressed in CHO cells was evaluated by measuring forskolin-induced cyclic AMP formation; format: functional, cell-based
# [30] = target: T2, Metabotropic glutamate receptor 2; test: Antagonist activity against Metabotropic glutamate receptor 2 expressed in CHO cells was evaluated by measuring forskolin-induced cyclic AMP formation; format: functional, cell-based; summary of the method: as §5
# Rattus norvegicus [31] = test: Tested for mGluR agonist activity by measuring the PCP induced head weaving behavior in rats at 0.03 ug/kg; format: functional; summary of the method: as §3
# Rattus norvegicus [32] = test: Tested for mGluR agonist activity by measuring the PCP induced head weaving behavior in rats at 0.1 ug/kg; format: functional; summary of the method: as §3
# Rattus norvegicus [33] = test: Tested for mGluR agonist activity by measuring the PCP induced head weaving behavior in rats at 0.3 ug/kg; format: functional; summary of the method: as §3
# Rattus norvegicus [34] = test: Tested for mGluR agonist activity by measuring the PCP induced hyperactivity in rats at 0.1 mg/kg; format: functional; summary of the method: as §1
# Rattus norvegicus [35] = test: Tested for % inhibition of PCP induced hyperactivity in rats at 1 mg/kg; format: functional; summary of the method: as §1
# Rattus norvegicus [36] = test: Tested for % inhibition of PCP induced head-weavings in rats at 0.03 ug/kg; format: functional; summary of the method: as §3
# [37] = target: T2, Metabotropic glutamate receptor 2; test: Tested for binding affinity against Metabotropic glutamate receptor 2 in CHO cells using [3H]-7 as radioligand; format: cell-based
# Rattus norvegicus [38] = test: Tested for % inhibition of PCP induced head-weavings in rats at 0.1 ug/kg; format: functional; summary of the method: as §3
# Rattus norvegicus [39] = test: Tested for % inhibition of PCP induced head-weavings in rats at 0.3 ug/kg; format: functional; summary of the method: as §3
# Rattus norvegicus [40] = test: Tested for mGluR agonist activity by measuring the PCP induced hyperactivity in rats at 0.3 mg/kg; format: functional; summary of the method: as §1
# Rattus norvegicus [41] = test: Tested for % inhibition of PCP induced hyperactivity in rats at 0.1 mg/kg; format: functional; summary of the method: as §1
# Rattus norvegicus [42] = test: Tested for mGluR agonist activity by measuring the PCP induced hyperactivity in rats at 1 mg/kg; format: functional; summary of the method: as §1
# Rattus norvegicus [43] = test: Tested for % inhibition of PCP induced hyperactivity in rats at 0.3 mg/kg; format: functional; summary of the method: as §1
smiles,measurement,setting,value
N[C@]1(C(=O)O)[C@H]2[C@@H](C[C@@H]1F)[C@@H]2C(=O)O,Total counts,Rattus norvegicus [1],40600
same,Total counts,Rattus norvegicus [2],1850
same,Ki,[3],0.0659 µM
same,Total counts,Rattus norvegicus [4],25.5
same,inhibition in vivo at 0.1 mg/kg,Rattus norvegicus [5],35%
same,inhibition in vivo at 3 mg/kg,Rattus norvegicus [6],26%
same,Total counts,Rattus norvegicus [7],7.5
same,inhibition in vivo at 0.3 mg/kg,Rattus norvegicus [8],47%
same,inhibition in vivo at 10 mg/kg,Rattus norvegicus [9],79%
same,EC50,[10],0.0454 µM
same,EC50,[11],> 100 µM
same,Total counts,Rattus norvegicus [12],11300
same,inhibition in vivo at 1 mg/kg,Rattus norvegicus [13],81%
same,inhibition in vivo at 30 mg/kg,Rattus norvegicus [14],97%
same,Total counts,Rattus norvegicus [15],21
same,ED50,Rattus norvegicus [16],5.1 mg/kg
N[C@@]1(C(=O)O)CC[C@H]2[C@H](C(=O)O)[C@H]21,ED50,Rattus norvegicus [17],> 100 mg/kg
same,Ki,[3],0.0535 µM
same,Inhibition %,Rattus norvegicus [18],83%
same,Number of head-weavings,Rattus norvegicus [19],33
same,Total counts,Rattus norvegicus [20],36000
same,Total counts,Rattus norvegicus [21],40600
same,EC50,[10],0.0628 µM
same,Total counts,Rattus norvegicus [22],43800
same,ED50,Rattus norvegicus [23],3 mg/kg
same,inhibition in vivo at 100 mg/kg,Rattus norvegicus [24],44%
same,inhibition in vivo at 30 mg/kg,Rattus norvegicus [25],32%
same,inhibition in vivo at 10 mg/kg,Rattus norvegicus [26],37%
same,Total counts,Rattus norvegicus [27],6.5
N[C@@]1(C(=O)O)CC(O)[C@@H]2[C@H]1[C@@]2(F)C(=O)O (mixture of isomers),IC50,[28],> 100 µM
same,EC50,[29],0.021 µM
N[C@@]1(C(=O)O)CC(=O)[C@@H]2[C@H]1[C@@]2(F)C(=O)O (racemic),EC50,[29],0.00126 µM
N[C@]1(C(=O)O)[C@H]2[C@@H](CC1(F)F)[C@@H]2C(=O)O (racemic),IC50,[28],36.2 µM
same,EC50,[29],> 100 µM
N[C@@]1(C(=O)O)CC[C@@H]2[C@H]1[C@@]2(F)C(=O)O (racemic),EC50,[29],0.0342 µM
C[C@]1(C(=O)O)[C@@H]2CC[C@@](N)(C(=O)O)[C@@H]21 (racemic),EC50,[30],> 100 µM
same,EC50,[29],> 100 µM
N[C@@]1(C(=O)O)CC[C@@H]2[C@H]1[C@@]2(F)C(=O)O (stereo in doubt; (+)11),EC50,[29],1.12 µM
N[C@@]1(C(=O)O)CC(=O)[C@@H]2[C@H]1[C@@]2(F)C(=O)O (stereo in doubt; (+)-14),Total counts,Rattus norvegicus [1],7760
same,Ki,[3],0.00362 µM
same,inhibition in vivo at 3 mg/kg,Rattus norvegicus [6],87%
same,Total counts,Rattus norvegicus [31],27.1
same,Total counts,Rattus norvegicus [32],16.2
same,IC50,[28],> 100 µM
same,Total counts,Rattus norvegicus [33],4.88
same,Total counts,Rattus norvegicus [34],38500
same,inhibition in vivo at 1 mg/kg,Rattus norvegicus [35],56%
same,inhibition in vivo at 3e-05 mg/kg,Rattus norvegicus [36],21%
same,Ki,[37],0.0033 µM
same,EC50,[29],0.00057 µM
same,inhibition in vivo at 0.0001 mg/kg,Rattus norvegicus [38],52%
same,EC50,[10],0.00207 µM
same,inhibition in vivo at 0.0003 mg/kg,Rattus norvegicus [39],86%
same,EC50,[11],> 100 µM
same,Total counts,Rattus norvegicus [40],27700
same,inhibition in vivo at 0.1 mg/kg,Rattus norvegicus [41],36%
same,Total counts,Rattus norvegicus [42],26100
same,inhibition in vivo at 0.3 mg/kg,Rattus norvegicus [43],54%
same,ED50,Rattus norvegicus [16],0.3 mg/kg
N[C@@]1(C(=O)O)CC[C@@H]2[C@H]1[C@@]2(F)C(=O)O (stereo in doubt; (-)-11),Ki,[3],0.0417 µM
same,IC50,[28],> 100 µM
same,Ki,[37],0.0225 µM
same,EC50,[29],0.0166 µM
same,EC50,[10],0.0809 µM
same,EC50,[11],> 100 µM
N[C@@]1(C(=O)O)CC(=O)[C@@H]2[C@H]1[C@@]2(F)C(=O)O (stereo in doubt; (-)-14),EC50,[29],0.0947 µM

# From ChEMBL document CHEMBL1133557, “Synthesis, SARs, and pharmacological characterization of 2-amino-3 or 6-fluorobicyclo[3.1.0]hexane-2,6-dicarboxylic acid derivatives as potent, selective, and orally active group II metabotropic glutamate receptor agonists” (J Med Chem, 2000)
